Experimental data as given in ChEMBL document CHEMBL3414536 (Eur J Med Chem, 2015).

Experiments:
Hs 683 = assay: Cytostatic activity against human Hs683 cells after 72 hrs by videomicroscopy; assay type: functional, cell-based; details: Hs 683, 72 h
[1] = Aqueous solubility of the compound; assay type: physicochemical; details: buffer
In short: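 Solubility measured at pH 7.4, room temperature, by a previously described protocol; reported in µg/ml.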

[2] = Cytotoxicity against human Hs683 cells by MTT assay; assay type: functional, cell-based; details: Hs 683
In short: (§1)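 Human cancer cell lines were cultured for three days with or without compound at 10 nM to 100 µM and read by MTT colorimetric assay. IC50 is the concentration reducing global growth by 50% relative to untreated controls.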

A549 = assay: Cytotoxicity against human A549 cells by MTT assay; assay type: functional, cell-based; in short: as §1
SK-MEL-28 [3] = assay: Cytotoxicity against human SK-MEL-28 cells by MTT assay; assay type: functional, cell-based; in short: as §1
[4] = Cytotoxicity against human U373 cells by MTT assay; assay type: functional, cell-based, U-373MG ATCC; details: U373 MG; in short: as §1
T98G = assay: Cytotoxicity against human T98G cells by MTT assay; assay type: functional, cell-based; in short: as §1
[5] = Cytostatic activity against human U373 cells after 72 hrs by videomicroscopy; assay type: functional, cell-based, U-373MG ATCC; details: U373 MG
SK-MEL-28 [6] = assay: Cytostatic activity against human SK-MEL-28 cells after 72 hrs by videomicroscopy; assay type: functional, cell-based; details: SK-MEL-28, 72 h

| IC50 (Hs 683) [nM] | solubility ([1]; read-out: solubility) [µg/mL] | Structure (SMILES) | IC50 [2] [nM] | IC50 (A549) [nM] | IC50 (SK-MEL-28 [3]) [nM] | IC50 [4] [nM] | IC50 (T98G) [nM] | further results |
| --- | --- | --- | --- | --- | --- | --- | --- | --- |
| 400 | – | Cc1c2c(cc[n+]1CCC(C)C)c1ccc(OCc3ccccc3)cc1n2Cc1ccccc1 | – | – | – | – | – | – |
| – | – | Cc1c2c(cc[n+]1Cc1ccc(F)cc1)c1ccc(OCc3cccc(F)c3)cc1n2Cc1cccc(F)c1.[Br-] | – | – | – | – | – | solubility [1]: 2.4 µg/mL |
| 400 | < 1.7 | Cc1c2c(cc[n+]1Cc1ccccc1)c1ccc(OCC3CCCCC3)cc1n2CC1CCCCC1.[Br-] | – | – | – | – | – | – |
| 300 | – | Cc1c2c(cc[n+]1Cc1ccccc1F)c1ccc(OCC3CCCCC3)cc1n2CC1CCCCC1 | – | – | – | – | – | – |
| 300 | – | Cc1c2c(cc[n+]1CCC(C)C)c1ccc(OCCC(C)C)cc1n2CCC(C)C | – | – | – | – | – | – |
| 500 | – | CCCn1c2cc(OCc3ccccc3)ccc2c2cc[n+](Cc3ccccc3F)c(C)c21 | – | – | – | – | – | – |
| 3100 | – | Cc1c2c(cc[n+]1Cc1ccccc1)c1ccc(OCCC(C)C)cc1n2CCC(C)C | – | – | – | – | – | – |
| 17000 | – | Cc1nccc2c3ccc(OCc4cccc(F)c4)cc3n(Cc3cccc(F)c3)c12 | – | – | – | – | – | – |
| – | 72.5 | Cc1c2c(cc[n+]1Cc1ccccc1)c1ccc(OCc3ccccc3)cc1n2Cc1ccccc1.[Br-] | – | – | – | – | – | – |
| 400 | – | Cc1c2c(cc[n+]1Cc1ccccc1F)c1ccc(OCc3ccccc3)cc1n2Cc1ccccc1 | – | – | – | – | – | – |
| – | – | Cc1c2c(cc[n+]1CCC(C)C)c1ccc(OCCC(C)C)cc1n2CCc1nnn[nH]1 | > 100000 | > 100000 | > 100000 | – | – | – |
| – | > 219 | Cc1c2c(cc[n+]1CCC(C)C)c1ccc(OCCO)cc1n2CCO.[Br-] | > 100000 | > 100000 | > 100000 | > 100000 | – | – |
| – | > 206 | Cc1c2c(cc[n+]1CCO)c1ccc(OCCO)cc1n2CCO.[Br-] | > 100000 | 51000 | 51000 | > 100000 | – | – |
| – | 174 | CCCOc1ccc2c3cc[n+](CC)c(C)c3n(CCC)c2c1.[Br-] | 2000 | 700 | 8000 | 35000 | 22000 | – |
| – | 196 | CCCOc1ccc2c3cc[n+](CCC(C)C)c(C)c3n(CCC)c2c1.[Br-] | 1000 | 2000 | 3000 | 22000 | 4000 | – |
| – | 207 | CCCn1c2cc(OCc3ccccc3)ccc2c2cc[n+](CC)c(C)c21.[Br-] | 3000 | 2000 | 4000 | 22000 | 11000 | – |
| 1000 | 164 | CCCn1c2cc(OCc3ccccc3)ccc2c2cc[n+](CCC(C)C)c(C)c21.[Br-] | 300 | 300 | 1000 | 2000 | 1500 | IC50 [5]: 1000 nM; IC50 (SK-MEL-28 [6]): 1000 nM |
| – | 207 | CCCn1c2cc(OCc3ccccc3)ccc2c2cc[n+](CC(C)C)c(C)c21.[Br-] | 400 | 800 | 600 | 1000 | 3800 | – |
| 1000 | 186 | CCCn1c2cc(OCCC(C)C)ccc2c2cc[n+](CC)c(C)c21.[Br-] | 90 | 200 | 1000 | 600 | 900 | IC50 [5]: 1000 nM; IC50 (SK-MEL-28 [6]): 1000 nM |
| – | 185 | CCCn1c2cc(OCCC(C)C)ccc2c2cc[n+](CCC)c(C)c21.[Br-] | 40 | 300 | 900 | 600 | 1200 | – |
| 26000 | – | Cc1c2c(cc[n+]1CC(=O)c1ccccc1)c1ccc(OCc3ccccc3)cc1n2Cc1ccccc1 | – | – | – | – | – | – |
